Results: ChEMBL document CHEMBL4364345, “Synthesis and evaluation of 1,3,4-oxadiazole derivatives for development as broad-spectrum antibiotics” (Bioorg Med Chem, 2019)
≈ marks a conversion by molar mass, not a printed value.

How the values were obtained:
Bacteroides fragilis = assay: Antimicrobial activity against Bacteroides fragilis ATCC 25285 at 50 ug/disk incubated for 20 +/- 4 hrs by agar disk diffusion method; assay type: functional; conditions: read-out: DIZ
Outline: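 Anaerobic disk diffusion: MH agar + 5% horse blood seeded from a 0.5 McFarland swab, with discs of 50 μg compound (10 μl of 5 g/L DMSO solution) and a DMSO control disc. Kept at 35 ± 2 °C under anaerobic conditions for 20 ± 4 h; inhibition diameters recorded.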

Proteus mirabilis = assay: Antimicrobial activity against Proteus mirabilis clinical isolate at 50 ug/disk incubated for 20 +/- 4 hrs by agar disk diffusion method; assay type: functional; conditions: read-out: DIZ
Outline: (§1)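 Agar disk diffusion on Mueller-Hinton agar swab-seeded from a 0.5 McFarland inoculum (about 10^8 CFU/ml). Cellulose discs got 50 μg compound (10 μl of 5 g/L in DMSO); a 10 μL DMSO disc was the control. Incubated aerobically at 35 ± 2 °C for 20 ± 4 h, then growth-inhibition diameters measured.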

Staphylococcus aureus = assay: Antimicrobial activity against Staphylococcus aureus clinical isolate at 50 ug/disk incubated for 20 +/- 4 hrs by agar disk diffusion method; assay type: functional; conditions: read-out: DIZ; outline: as §1
Escherichia coli [1] = assay: Bactericidal activity against TolC deficient Escherichia coli BW25113 by broth microdilution method; assay type: functional
NCI-H727 = assay: Cytotoxicity against human NCI-H727 cells assessed as decrease in cell viability in MTT assay; assay type: cell-based
Outline: (§2)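 Cell viability was measured by MTT on a robotic screening platform. Residual viability was expressed as a percentage of the mean viable cells in DMSO-treated controls. Under 25-30% viability was considered cytotoxic, and IC50 values were derived.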

Caco-2 = assay: Cytotoxicity against human Caco2 cells assessed as decrease in cell viability in MTT assay; assay type: cell-based; outline: as §2
[2] = test system: Mycolicibacterium fortuitum; assay: Antimicrobial activity against Mycobacterium fortuitum clinical isolate at 50 ug/disk incubated for 4 days by agar disk diffusion method; assay type: functional; conditions: 96 h, read-out: DIZ
Outline: (§3)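 On MH agar with 5% horse blood, a 0.5 McFarland inoculum was swabbed and discs with 50 μg compound (from 5 g/L in DMSO) were laid down, alongside a DMSO control disc. Incubation was humid and aerobic at 35 ± 2 °C for 4 days, then growth-inhibition diameters were measured.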

MDA-MB-231 = assay: Cytotoxicity against human MDA-MB-231 cells assessed as decrease in cell viability in MTT assay; assay type: cell-based; outline: as §2
Morganella morganii [3] = assay: Antimicrobial activity against Morganella morganii EB6 clinical isolate at 50 ug/disk incubated for 20 +/- 4 hrs by agar disk diffusion method; assay type: functional; conditions: read-out: DIZ; outline: as §1
Klebsiella pneumoniae = assay: Antimicrobial activity against Klebsiella pneumoniae clinical isolate at 50 ug/disk incubated for 20 +/- 4 hrs by agar disk diffusion method; assay type: functional; conditions: read-out: DIZ; outline: as §1
Enterococcus faecalis [4] = assay: Synergistic antimicrobial activity against Enterococcus faecalis ATCC 29212 assessed as DIZ at 50 ug/disk incubated for 20 +/- 4 hrs in presence of rifampicin by agar disk diffusion method (reference value: 20 millimeter); assay type: functional; conditions: read-out: DIZ
Enterococcus faecium [5] = assay: Synergistic antimicrobial activity against Enterococcus faecium AUS0004 assessed as DIZ at 50 ug/disk incubated for 20 +/- 4 hrs in presence of erythromycin by agar disk diffusion method (reference value: 6 millimeter); assay type: functional; conditions: read-out: DIZ
[6] = test system: Mycobacteroides abscessus; assay: Antimicrobial activity against Mycobacterium abscessus clinical isolate at 50 ug/disk incubated for 4 days by agar disk diffusion method; assay type: functional; conditions: 96 h, read-out: DIZ; outline: as §3
Escherichia coli [7] = assay: Antimicrobial activity against arfA-arfB TolC deficient Escherichia coli BW25113 by agar disk diffusion method; assay type: functional
Listeria monocytogenes [8] = assay: Synergistic antimicrobial activity against Listeria monocytogenes clinical isolate assessed as DIZ at 50 ug/disk incubated for 20 +/- 4 hrs in presence of fosfomycin by agar disk diffusion method (reference value: 6 millimeter); assay type: functional; conditions: read-out: DIZ
PC-3 = assay: Cytotoxicity against human PC3 cells assessed as decrease in cell viability in MTT assay; assay type: cell-based; outline: as §2
Enterococcus faecium [9] = assay: Synergistic antimicrobial activity against Enterococcus faecium AUS0004 assessed as DIZ at 50 ug/disk incubated for 20 +/- 4 hrs in presence of ampicillin by agar disk diffusion method (reference value: 6 millimeter); assay type: functional; conditions: read-out: DIZ
Escherichia coli [10] = assay: Antimicrobial activity against TolC deficient Escherichia coli BW25113 by broth microdilution method; assay type: functional
Outline: (§4)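 MIC by broth microdilution per EUCAST guidelines, in E. coli BW25113 and its previously described deletion derivative.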

[11] = Cytotoxicity against human NHFB cells assessed as decrease in cell viability in MTT assay; assay type: cell-based; outline: as §2
Enterococcus faecium [12] = assay: Synergistic antimicrobial activity against Enterococcus faecium AUS0004 assessed as DIZ at 50 ug/disk incubated for 20 +/- 4 hrs in presence of rifampicin by agar disk diffusion method (reference value: 10 millimeter); assay type: functional; conditions: read-out: DIZ
Listeria monocytogenes [13] = assay: Synergistic antimicrobial activity against Listeria monocytogenes clinical isolate assessed as DIZ at 50 ug/disk incubated for 20 +/- 4 hrs in presence of moxalactam by agar disk diffusion method (reference value: 13 millimeter); assay type: functional; conditions: read-out: DIZ
Enterococcus faecium [14] = assay: Antimicrobial activity against Enterococcus faecium AUS0004 at 50 ug/disk incubated for 20 +/- 4 hrs by agar disk diffusion method; assay type: functional; conditions: read-out: DIZ; outline: as §1
Streptococcus pyogenes = assay: Antimicrobial activity against Streptococcus pyogenes clinical isolate by broth microdilution method; assay type: functional
Outline: (§5)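 MICs were set by broth microdilution following EUCAST guidelines, from three independent experiments reported as values or ranges. MICs were measured only where disk-diffusion inhibition diameters were 9 mm or more.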

Enterococcus faecalis [15] = assay: Synergistic antimicrobial activity against Enterococcus faecalis ATCC 29212 assessed as DIZ at 50 ug/disk incubated for 20 +/- 4 hrs in presence of erythromycin by agar disk diffusion method (reference value: 20 millimeter); assay type: functional; conditions: read-out: DIZ
Enterococcus faecium [16] = assay: Synergistic antimicrobial activity against Enterococcus faecium AUS0004 assessed as DIZ at 50 ug/disk incubated for 20 +/- 4 hrs in presence of streptomycin by agar disk diffusion method (reference value: 22 millimeter); assay type: functional; conditions: read-out: DIZ
Enterococcus faecium [17] = assay: Antimicrobial activity against Enterococcus faecium AUS0004 by broth microdilution method; assay type: functional; outline: as §5
Proteus vulgaris = assay: Antimicrobial activity against Proteus vulgaris clinical isolate at 50 ug/disk incubated for 20 +/- 4 hrs by agar disk diffusion method; assay type: functional; conditions: read-out: DIZ; outline: as §1
Huh-7 = assay: Cytotoxicity against human HuH7 cells assessed as decrease in cell viability in MTT assay; assay type: cell-based; outline: as §2
Escherichia coli [18] = assay: Antimicrobial activity against Escherichia coli BW25113 by broth microdilution method; assay type: functional; outline: as §4
[19] = test system: Mycolicibacterium fortuitum; assay: Antimicrobial activity against Mycobacterium fortuitum clinical isolate by broth microdilution method; assay type: functional; outline: as §5
Morganella morganii [20] = assay: Antimicrobial activity against Morganella morganii EB8clinical isolate at 50 ug/disk incubated for 20 +/- 4 hrs by agar disk diffusion method; assay type: functional; conditions: EB8, read-out: DIZ; outline: as §1
Pseudomonas aeruginosa = assay: Antimicrobial activity against Pseudomonas aeruginosa clinical isolate at 50 ug/disk incubated for 20 +/- 4 hrs by agar disk diffusion method; assay type: functional; conditions: read-out: DIZ; outline: as §1
Escherichia coli [21] = assay: Antimicrobial activity against ssrA-TolC deficient Escherichia coli BW25113 by agar disk diffusion method; assay type: functional
Listeria monocytogenes [22] = assay: Antimicrobial activity against Listeria monocytogenes clinical isolate at 50 ug/disk incubated for 20 +/- 4 hrs by agar disk diffusion method; assay type: functional; conditions: read-out: DIZ
Outline: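 Disk diffusion on MH agar with 5% horse blood, seeded by swab from a 0.5 McFarland suspension. Discs held 50 μg compound from a 5 g/L DMSO solution, with a DMSO-only control disc. Aerobic incubation at 35 ± 2 °C for 20 ± 4 h; inhibition zone diameter read.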

For `O=C(Nc1nnc(-c2ccc(C(F)(F)F)cc2)o1)c1cccc(Cl)c1`, the zone of inhibition at 50 µg/disc (Bacteroides fragilis) was 11 mm, the zone of inhibition at 50 µg/disc (Proteus mirabilis) was 6 mm and the zone of inhibition at 50 µg/disc (Staphylococcus aureus) was 28 mm. The MBC (Escherichia coli [1]) was 16 µM (≈ 5.88 µg/mL), the IC50 (NCI-H727) was 10 µM and the IC50 (Caco-2) was 11 µM. It also gave a zone of inhibition at 50 µg/disc [2] of 23 mm, an IC50 (MDA-MB-231) of 23 µM and a zone of inhibition at 50 µg/disc (Morganella morganii [3]) of 6 mm. The zone of inhibition at 50 µg/disc (Klebsiella pneumoniae) was 6 mm, the zone of inhibition at 50 µg/disc (Enterococcus faecalis [4]) was 23 mm and the zone of inhibition at 50 µg/disc (Enterococcus faecium [5]) was 22 mm. The zone of inhibition at 50 µg/disc [6] was 9 mm, the “diameter of the inhibition zone (DIZ)” value (Escherichia coli [7]) was 22.6 mm and the zone of inhibition at 50 µg/disc (Listeria monocytogenes [8]) was 30 mm. The IC50 (PC-3) was 17 µM, the zone of inhibition at 50 µg/disc (Enterococcus faecium [9]) was 24 mm and the MBC (Escherichia coli [10]) was 16 µM (≈ 5.88 µg/mL). For the same molecule, the MIC (Escherichia coli [10]) was 0.25 µM (≈ 0.0919 µg/mL), the IC50 [11] was > 25 µM and the zone of inhibition at 50 µg/disc (Enterococcus faecium [12]) was 26 mm. For the same molecule, the zone of inhibition at 50 µg/disc (Listeria monocytogenes [13]) was 33 mm, the zone of inhibition at 50 µg/disc (Enterococcus faecium [14]) was 21 mm and the MIC (Streptococcus pyogenes) was 4 to 32 mg/L (≈ 10.9 to 87 µM). For the same molecule, the zone of inhibition at 50 µg/disc (Enterococcus faecalis [15]) was 24 mm, the zone of inhibition at 50 µg/disc (Enterococcus faecium [16]) was 26 mm and the MIC (Enterococcus faecium [17]) was 0.0625 to 0.25 mg/L (≈ 0.17 to 0.68 µM). For the same molecule, the zone of inhibition at 50 µg/disc (Proteus vulgaris) was 6 mm, the IC50 (Huh-7) was 20 µM and the MIC (Escherichia coli [18]) was > 128 µM. It also gave an MIC [19] of 16 to 32 mg/L (≈ 43.5 to 87 µM), a zone of inhibition at 50 µg/disc (Morganella morganii [20]) of 6 mm and a zone of inhibition at 50 µg/disc (Pseudomonas aeruginosa) of 6 mm. The “diameter of the inhibition zone (DIZ)” value (Escherichia coli [21]) was 22.3 mm and the zone of inhibition at 50 µg/disc (Listeria monocytogenes [22]) was 28 mm.
Molecule `O=C(Nc1nnc(-c2ccc(F)cc2)o1)c1ccc(Cl)cc1` has a zone of inhibition at 50 µg/disc (Bacteroides fragilis) of 6 mm, a zone of inhibition at 50 µg/disc (Proteus mirabilis) of 6 mm and a zone of inhibition at 50 µg/disc (Staphylococcus aureus) of 17 mm. For the same molecule, the MBC (Escherichia coli [1]) was > 32 µM, the IC50 (NCI-H727) was 18 µM and the IC50 (Caco-2) was 14 µM. For the same molecule, the zone of inhibition at 50 µg/disc [2] was 9 mm, the IC50 (MDA-MB-231) was 25 µM and the zone of inhibition at 50 µg/disc (Morganella morganii [3]) was 6 mm. The zone of inhibition at 50 µg/disc (Klebsiella pneumoniae) was 6 mm, the zone of inhibition at 50 µg/disc [6] was 6 mm and the “diameter of the inhibition zone (DIZ)” value (Escherichia coli [7]) was 12.3 mm. For the same molecule, the IC50 (PC-3) was 21 µM, the MIC (Escherichia coli [10]) was 2 µM (≈ 0.635 µg/mL) and the IC50 [11] was > 25 µM. The zone of inhibition at 50 µg/disc (Enterococcus faecium [14]) was 6 mm, the MIC (Streptococcus pyogenes) was 32 to 64 mg/L (≈ 101 to 201 µM) and the MIC (Enterococcus faecium [17]) was 16 mg/L (≈ 50.4 µM). For the same molecule, the zone of inhibition at 50 µg/disc (Proteus vulgaris) was 6 mm, the IC50 (Huh-7) was 20 µM and the MIC (Escherichia coli [18]) was > 128 µM. The MIC [19] was 32 mg/L (≈ 101 µM), the zone of inhibition at 50 µg/disc (Morganella morganii [20]) was 6 mm and the zone of inhibition at 50 µg/disc (Pseudomonas aeruginosa) was 6 mm. The “diameter of the inhibition zone (DIZ)” value (Escherichia coli [21]) was 13 mm and the zone of inhibition at 50 µg/disc (Listeria monocytogenes [22]) was 13 mm.
